From ChEMBL document CHEMBL5058577, “EUbOPEN Chemogenomics Library 2 (Multiplex)” (2022)

Tested on: U2OS
Assay: Multiplex assay against U2OS
Type: toxicity, cell-based
Details: human
How it was run: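 Imaging took place on a CQ1 microscope at 37°C and 5% CO2 once compound had been added to live cells stained at seeding with Hoechst33342, BioTracker Green Microtubule Cytoskeleton Dye, MitoTracker Red and Annexin V Alexa Fluor 680. CellPathfinder machine-learning gating classed cells as Hoechst high-intensity objects or normal cells, classed normal cells as having healthy, pyknosed or fragmented nuclei, and classed pyknosed cells as mitotic or apoptotic. Tubulin, mitochondrial-mass and membrane-permeability phenotypes are per cents of the healthy-nucleus cells.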

[1] = 12 h, 1 µM, compound concentration 1 uM, replicate 1
[2] = 12 h, 1 µM, compound concentration 1 uM, replicate 2
[3] = 12 h, 10 µM, compound concentration 10 uM, replicate 1
[4] = 12 h, 10 µM, compound concentration 10 uM, replicate 2
[5] = 24 h, 1 µM, compound concentration 1 uM, replicate 1
[6] = 24 h, 1 µM, compound concentration 1 uM, replicate 2
[7] = 24 h, 10 µM, compound concentration 10 uM, replicate 1
[8] = 24 h, 10 µM, compound concentration 10 uM, replicate 2
[9] = 48 h, 1 µM, compound concentration 1 uM, replicate 1
[10] = 48 h, 1 µM, compound concentration 1 uM, replicate 2
[11] = 48 h, 10 µM, compound concentration 10 uM, replicate 1
[12] = 48 h, 10 µM, compound concentration 10 uM, replicate 2

## CC(C)(O)C(=O)N1CCN(c2ccc(C(F)(F)F)c(C3=C(c4c[nH]c5ccccc45)C(=O)NC3=O)c2)CC1
[1]
  Population Apoptotic (%): 88%
  Population Fragmented Nuclei (%): 29%
  Population Healthy Nuclei (%): 63%
  Population Hoechst High Intensity Objects (%): 3%
  Population Membrane Permeable-Phenotype (%): 5%
  Population Mitochondria Different-Phenotype (%): 2%
  Population Mitotic Cells (%): 11%
  Population Normal (%): 96%
  Population Pyknosed Nuclei (%): 7%
  Population Tubulin-Different-Phenotype (%): 3%
  Total Cell Count: 238
[2]
  Population Apoptotic (%): 92%
  Population Fragmented Nuclei (%): 14%
  Population Healthy Nuclei (%): 75%
  Population Hoechst High Intensity Objects (%): 1%
  Population Membrane Permeable-Phenotype (%): 4%
  Population Mitochondria Different-Phenotype (%): 4%
  Population Mitotic Cells (%): 7%
  Population Normal (%): 98%
  Population Pyknosed Nuclei (%): 9%
  Total Cell Count: 134
[3]
  Population Apoptotic (%): 76%
  Population Fragmented Nuclei (%): 37%
  Population Healthy Nuclei (%): 46%
  Population Hoechst High Intensity Objects (%): 6%
  Population Membrane Permeable-Phenotype (%): 39%
  Population Mitochondria Different-Phenotype (%): 23%
  Population Mitotic Cells (%): 24%
  Population Normal (%): 93%
  Population Pyknosed Nuclei (%): 16%
  Population Tubulin-Different-Phenotype (%): 30%
  Total Cell Count: 166
[4]
  Population Apoptotic (%): 50%
  Population Fragmented Nuclei (%): 6%
  Population Healthy Nuclei (%): 77%
  Population Hoechst High Intensity Objects (%): 1%
  Population Membrane Permeable-Phenotype (%): 14%
  Population Mitochondria Different-Phenotype (%): 14%
  Population Mitotic Cells (%): 50%
  Population Normal (%): 98%
  Population Tubulin-Different-Phenotype (%): 15%
  Total Cell Count: 148
[5]
  Population Apoptotic (%): 89%
  Population Fragmented Nuclei (%): 27%
  Population Healthy Nuclei (%): 61%
  Population Hoechst High Intensity Objects (%): 3%
  Population Membrane Permeable-Phenotype (%): 7%
  Population Mitochondria Different-Phenotype (%): 3%
  Population Mitotic Cells (%): 10%
  Population Normal (%): 96%
  Population Pyknosed Nuclei (%): 11%
  Population Tubulin-Different-Phenotype (%): 5%
  Total Cell Count: 263
[6]
  Population Apoptotic (%): 82%
  Population Fragmented Nuclei (%): 22%
  Population Healthy Nuclei (%): 67%
  Population Hoechst High Intensity Objects (%): 0%
  Population Membrane Permeable-Phenotype (%): 4%
  Population Mitochondria Different-Phenotype (%): 2%
  Population Mitotic Cells (%): 17%
  Population Normal (%): 100%
  Population Pyknosed Nuclei (%): 9%
  Population Tubulin-Different-Phenotype (%): 2%
  Total Cell Count: 172
[7]
  Population Apoptotic (%): 87%
  Population Fragmented Nuclei (%): 48%
  Population Healthy Nuclei (%): 27%
  Population Hoechst High Intensity Objects (%): 6%
  Population Membrane Permeable-Phenotype (%): 11%
  Population Mitochondria Different-Phenotype (%): 34%
  Population Mitotic Cells (%): 12%
  Population Normal (%): 93%
  Population Pyknosed Nuclei (%): 24%
  Population Tubulin-Different-Phenotype (%): 15%
  Total Cell Count: 172
[8]
  Population Apoptotic (%): 70%
  Population Fragmented Nuclei (%): 16%
  Population Healthy Nuclei (%): 53%
  Population Hoechst High Intensity Objects (%): 2%
  Population Membrane Permeable-Phenotype (%): 15%
  Population Mitochondria Different-Phenotype (%): 24%
  Population Mitotic Cells (%): 29%
  Population Normal (%): 97%
  Population Pyknosed Nuclei (%): 29%
  Population Tubulin-Different-Phenotype (%): 11%
  Total Cell Count: 152
[9]
  Population Apoptotic (%): 95%
  Population Fragmented Nuclei (%): 21%
  Population Healthy Nuclei (%): 65%
  Population Hoechst High Intensity Objects (%): 3%
  Population Membrane Permeable-Phenotype (%): 6%
  Population Mitochondria Different-Phenotype (%): 4%
  Population Mitotic Cells (%): 4%
  Population Normal (%): 96%
  Population Pyknosed Nuclei (%): 12%
  Population Tubulin-Different-Phenotype (%): 5%
  Total Cell Count: 377
[10]
  Population Apoptotic (%): 85%
  Population Fragmented Nuclei (%): 17%
  Population Healthy Nuclei (%): 73%
  Population Hoechst High Intensity Objects (%): 1%
  Population Membrane Permeable-Phenotype (%): 7%
  Population Mitochondria Different-Phenotype (%): 3%
  Population Mitotic Cells (%): 14%
  Population Normal (%): 98%
  Population Pyknosed Nuclei (%): 9%
  Population Tubulin-Different-Phenotype (%): 2%
  Total Cell Count: 233
[11]
  Population Apoptotic (%): 95%
  Population Fragmented Nuclei (%): 57%
  Population Healthy Nuclei (%): 11%
  Population Hoechst High Intensity Objects (%): 14%
  Population Membrane Permeable-Phenotype (%): 27%
  Population Mitochondria Different-Phenotype (%): 16%
  Population Mitotic Cells (%): 4%
  Population Normal (%): 85%
  Population Pyknosed Nuclei (%): 30%
  Population Tubulin-Different-Phenotype (%): 11%
  Total Cell Count: 177
[12]
  Population Apoptotic (%): 96%
  Population Fragmented Nuclei (%): 31%
  Population Healthy Nuclei (%): 27%
  Population Hoechst High Intensity Objects (%): 7%
  Population Membrane Permeable-Phenotype (%): 17%
  Population Mitochondria Different-Phenotype (%): 14%
  Population Mitotic Cells (%): 3%
  Population Normal (%): 92%
  Population Pyknosed Nuclei (%): 41%
  Population Tubulin-Different-Phenotype (%): 17%
  Total Cell Count: 163

## COc1cc2nc(N3CCN(C(=O)COc4c(OC)cccc4C(C)C)CC3)nc(N)c2cc1OC.Cl.Cl
[1]
  Population Apoptotic (%): 67%
  Population Fragmented Nuclei (%): 21%
  Population Healthy Nuclei (%): 66%
  Population Hoechst High Intensity Objects (%): 3%
  Population Membrane Permeable-Phenotype (%): 10%
  Population Mitochondria Different-Phenotype (%): 5%
  Population Mitotic Cells (%): 32%
  Population Normal (%): 96%
  Population Pyknosed Nuclei (%): 11%
  Population Tubulin-Different-Phenotype (%): 6%
  Total Cell Count: 256
[2]
  Population Apoptotic (%): 33%
  Population Fragmented Nuclei (%): 10%
  Population Healthy Nuclei (%): 84%
  Population Hoechst High Intensity Objects (%): 2%
  Population Mitochondria Different-Phenotype (%): 6%
  Population Mitotic Cells (%): 66%
  Population Normal (%): 97%
  Population Pyknosed Nuclei (%): 4%
  Total Cell Count: 136
[3]
  Population Apoptotic (%): 55%
  Population Fragmented Nuclei (%): 30%
  Population Healthy Nuclei (%): 43%
  Population Hoechst High Intensity Objects (%): 3%
  Population Membrane Permeable-Phenotype (%): 60%
  Population Mitochondria Different-Phenotype (%): 55%
  Population Mitotic Cells (%): 44%
  Population Normal (%): 96%
  Population Pyknosed Nuclei (%): 25%
  Population Tubulin-Different-Phenotype (%): 75%
  Total Cell Count: 233
[4]
  Population Apoptotic (%): 66%
  Population Fragmented Nuclei (%): 19%
  Population Healthy Nuclei (%): 48%
  Population Hoechst High Intensity Objects (%): 0%
  Population Membrane Permeable-Phenotype (%): 54%
  Population Mitochondria Different-Phenotype (%): 65%
  Population Mitotic Cells (%): 33%
  Population Normal (%): 99%
  Population Pyknosed Nuclei (%): 32%
  Population Tubulin-Different-Phenotype (%): 68%
  Total Cell Count: 151
[5]
  Population Apoptotic (%): 84%
  Population Fragmented Nuclei (%): 21%
  Population Healthy Nuclei (%): 67%
  Population Hoechst High Intensity Objects (%): 3%
  Population Membrane Permeable-Phenotype (%): 6%
  Population Mitochondria Different-Phenotype (%): 8%
  Population Mitotic Cells (%): 15%
  Population Normal (%): 96%
  Population Pyknosed Nuclei (%): 11%
  Population Tubulin-Different-Phenotype (%): 4%
  Total Cell Count: 297
[6]
  Population Apoptotic (%): 80%
  Population Fragmented Nuclei (%): 15%
  Population Healthy Nuclei (%): 77%
  Population Hoechst High Intensity Objects (%): 0%
  Population Membrane Permeable-Phenotype (%): 10%
  Population Mitochondria Different-Phenotype (%): 7%
  Population Mitotic Cells (%): 20%
  Population Normal (%): 99%
  Population Pyknosed Nuclei (%): 6%
  Population Tubulin-Different-Phenotype (%): 5%
  Total Cell Count: 154
[7]
  Population Apoptotic (%): 76%
  Population Fragmented Nuclei (%): 30%
  Population Healthy Nuclei (%): 36%
  Population Hoechst High Intensity Objects (%): 9%
  Population Membrane Permeable-Phenotype (%): 40%
  Population Mitochondria Different-Phenotype (%): 49%
  Population Mitotic Cells (%): 24%
  Population Normal (%): 90%
  Population Pyknosed Nuclei (%): 33%
  Population Tubulin-Different-Phenotype (%): 50%
  Total Cell Count: 246
[8]
  Population Apoptotic (%): 87%
  Population Fragmented Nuclei (%): 20%
  Population Healthy Nuclei (%): 40%
  Population Hoechst High Intensity Objects (%): 12%
  Population Membrane Permeable-Phenotype (%): 49%
  Population Mitochondria Different-Phenotype (%): 50%
  Population Mitotic Cells (%): 12%
  Population Normal (%): 87%
  Population Pyknosed Nuclei (%): 39%
  Population Tubulin-Different-Phenotype (%): 60%
  Total Cell Count: 185
[9]
  Population Apoptotic (%): 83%
  Population Fragmented Nuclei (%): 20%
  Population Healthy Nuclei (%): 70%
  Population Hoechst High Intensity Objects (%): 2%
  Population Membrane Permeable-Phenotype (%): 6%
  Population Mitochondria Different-Phenotype (%): 6%
  Population Mitotic Cells (%): 16%
  Population Normal (%): 97%
  Population Pyknosed Nuclei (%): 8%
  Population Tubulin-Different-Phenotype (%): 4%
  Total Cell Count: 441
[10]
  Population Apoptotic (%): 75%
  Population Fragmented Nuclei (%): 16%
  Population Healthy Nuclei (%): 72%
  Population Hoechst High Intensity Objects (%): 3%
  Population Membrane Permeable-Phenotype (%): 7%
  Population Mitotic Cells (%): 25%
  Population Normal (%): 96%
  Population Pyknosed Nuclei (%): 11%
  Population Tubulin-Different-Phenotype (%): 6%
  Total Cell Count: 225
[11]
  Population Apoptotic (%): 88%
  Population Fragmented Nuclei (%): 40%
  Population Healthy Nuclei (%): 21%
  Population Hoechst High Intensity Objects (%): 31%
  Population Membrane Permeable-Phenotype (%): 13%
  Population Mitochondria Different-Phenotype (%): 30%
  Population Mitotic Cells (%): 11%
  Population Normal (%): 68%
  Population Pyknosed Nuclei (%): 38%
  Population Tubulin-Different-Phenotype (%): 13%
  Total Cell Count: 296
[12]
  Population Apoptotic (%): 93%
  Population Fragmented Nuclei (%): 24%
  Population Healthy Nuclei (%): 23%
  Population Hoechst High Intensity Objects (%): 32%
  Population Membrane Permeable-Phenotype (%): 27%
  Population Mitochondria Different-Phenotype (%): 10%
  Population Mitotic Cells (%): 6%
  Population Normal (%): 67%
  Population Pyknosed Nuclei (%): 51%
  Population Tubulin-Different-Phenotype (%): 24%
  Total Cell Count: 180
